From PubChem
MBD2 DNA inh = inhibitors of human MBD2 binding to methylated oligonucleotide; Q9UBB5; TR-FRET; inhibition, % at 4.4 µM; 370,000 tested, 0.31% active; in the data active = inhibition above about 13%
LEDGF integ inh = blocks HIV-1 LEDGF/p75-dependent DNA integration. TR-FRET IN-LEDGF/p75 DNA integration, Eu/Cy5. inhibition, % at 3.7 µM. 370,000 tested, 0.64% active;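 active = inhibition above the screen-wide mean plus 3 SD, cut at about 13% in these data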;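 also: signal is the Cy5 over europium emission ratio at 671 and 618 nm; 0% = plate median of compound wells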
RBBP9 inh = blocks human serine hydrolase RBBP9; recombinant RBBP9, FP-Rh probe fluorescence polarization; inhibition, % at 7.94 µM; 220,000 tested, 0.2% active; AID 1515;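 active = inhibition above the campaign mean of all tested compounds plus 3 SD, cut at about 14% in these data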;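 also: plate controls were DMSO wells with RBBP9 for no effect and wells lacking RBBP9 protein for full effect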
Target sequence (O75884 whole entry, looked up): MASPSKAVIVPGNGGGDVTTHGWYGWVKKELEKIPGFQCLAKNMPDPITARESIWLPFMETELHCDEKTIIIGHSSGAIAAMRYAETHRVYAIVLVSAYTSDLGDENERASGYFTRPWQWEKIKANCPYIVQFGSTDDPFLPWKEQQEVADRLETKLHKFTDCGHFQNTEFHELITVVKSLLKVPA
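Test system: recombinant human RBBP9. Quantity: 2.5 µM RBBP9 dispensing solution, before mixing. Detection: FP readout at 525/598 nm. Reagent: Serine-hydrolase probe FP-Rh, 375 nM pre-mixing. Measure: % inhibition. Control set: DMSO-treated enzyme wells and wells lacking RBBP9. Buffer or medium: Tris-NaCl-Pluronic buffer, pH 8.0. Times: preincubation 30 min plus labeling 45 min at 25 °C.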
UHRF1 binding = human UHRF1 methylated DNA binding inhibitors; UHRF1 binding to methylated oligo, TR-FRET; inhibition, % at 4.4 µM; 370,000 tested, 0.75% active; AID 687016; in the data active = inhibition above about 21%;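 also: UHRF1 SRA domain binding a hemimethylated CpG hairpin DNA probe; 0% = median of test compound wells and 100% = reference inhibitor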
PRMT1 FP inh = blocks human protein arginine methyltransferase 1. Q99873. recombinant PRMT1, activity-based probe fluorescence polarization. inhibition, % at 2.79 µM. 370,000 tested, 1.3% active. AID 652257;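 active = inhibition above about 21% made by adding two undisclosed values, limit read from the data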
Target sequence (Q99873 whole entry, looked up): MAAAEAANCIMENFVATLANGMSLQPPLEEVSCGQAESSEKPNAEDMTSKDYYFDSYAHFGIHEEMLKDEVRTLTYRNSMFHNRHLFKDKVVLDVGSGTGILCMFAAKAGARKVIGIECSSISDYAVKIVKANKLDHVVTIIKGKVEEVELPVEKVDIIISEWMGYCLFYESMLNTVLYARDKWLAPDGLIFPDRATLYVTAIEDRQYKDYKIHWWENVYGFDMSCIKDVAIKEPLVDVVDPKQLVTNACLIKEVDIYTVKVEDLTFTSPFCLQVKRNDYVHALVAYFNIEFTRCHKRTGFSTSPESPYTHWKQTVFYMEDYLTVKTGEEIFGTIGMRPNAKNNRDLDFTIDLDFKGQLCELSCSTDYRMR
ABHD5 PLIN5 PPI = inhibitors of human ABHD5-perilipin-5 interaction | 360,000 tested, 0.78% active | Split G. princeps luciferase complementation, luminescence, 4 h | inhibition, % at 4 µM | Q00G26+Q8WTS1;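 active = inhibition above the mean inhibition across every tested compound plus 3 SD, cut at about 22% in these data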;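 also: 0% = DMSO only wells and the 100% control is not disclosed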
PRMT1 inh conf = confirmation of human PRMT1 inhibitors. shares compounds with PRMT1 FP inh. inhibition, % at 2.79 µM. 3,300 tested, 42% active. recombinant His-PRMT1, activity-based probe fluorescence polarization;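 active = mean inhibition across replicates above the hit cutoff derived for the earlier primary screen, cut at about 22% in these data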
* = called active by the depositor; nt = not tested or not shown. This is a sample that favours compounds with a hit; in the whole collection about 3.1% have one here.

SMILES	MBD2 DNA inh	LEDGF integ inh	RBBP9 inh	UHRF1 binding	PRMT1 FP inh	ABHD5 PLIN5 PPI	PRMT1 inh conf
CCN(CC)c1ccc(NC(=O)c2cccc(C)c2)cc1S(=O)(=O)Nc1ccccc1OC	-2	-2	-23	0	34*	-3	4
CC(=O)NC1C(=O)N=C(SCC(=O)Nc2ccc(C(F)(F)F)cc2Cl)NC1=O (stereo not drawn)	-5	0	-1	-4	38*	-7	19
COc1ccc(N2C(=O)CC(N3CCC(O)(c4cccc(C(F)(F)F)c4)CC3)C2=O)cc1 (stereo not drawn)	2	2	-5	-1	61*	3	-3
FC(F)(F)c1ccccc1CN1CCCc2nc(-c3ccc(Br)cc3)ccc21	-2	-2	nt	-3	2	nt	nt
COc1ccc(N2C(=O)CC(NCc3cccs3)C2=O)cc1 (stereo not drawn)	0	-4	-9	4	51*	7	0
CSc1ccc(/C=N/NC(=O)CNc2ccc3ccccc3c2)cc1	-2	2	6	-7	29*	1	11
O=[N+]([O-])c1cc2c(cc1/C=N/NS(=O)(=O)c1ccc(Br)cc1)OCO2	4	5	-9	-1	34*	-4	11
Cc1ccc(/C=N/n2c(-c3cccc(Cl)c3)n[nH]c2=S)o1	-1	1	-7	-1	26*	-2	13
CCOC(=O)C1CCN(C(c2cccs2)c2sc3nc(C)nn3c2O)CC1 (stereo not drawn)	4	0	-3	1	3	-3	nt
Oc1ccc2nnc3c(Br)cnn3c2c1	-8	-6	nt	-16	50*	-4	50*
O=C(CSc1nc2ccccc2[nH]1)NN=Cc1ccccc1C(=O)O	-5	-2	nt	-2	8	nt	nt
C[C@H]1C2CC(OC(=O)Nc3cccc(Cl)c3)C(C2)[C@H]2CCCCN21 (stereo partly drawn)	2	-4	nt	0	1	nt	nt
O=c1[nH]c2cc3c(cc2cc1CN(Cc1ccccc1)Cc1nnnn1Cc1ccco1)OCCO3	-1	16*	-9	1	52*	34*	20
CC(C)(C)n1nnnc1C(c1ccncc1)N1CCN(c2ccc(O)cc2)CC1 (stereo not drawn)	2	-3	7	0	27*	1	4
CCOC(=O)c1ccc(/[N+]([O-])=C/c2ccccc2)cc1	-3	4	nt	-4	25*	-11	10
Cc1ccc2[nH]c(O)c(N=NC(=O)c3ccc(NS(=O)(=O)c4cccs4)cc3)c2c1	-8	-1	-7	-4	1	-5	nt
Cc1ccc(C2c3sc(=O)[nH]c3SC3C4CC(C5C(=O)N(C(C)C(=O)O)C(=O)C45)C23)cc1 (stereo not drawn)	4	-3	-5	-6	59*	6	20
Cc1cc(C)nc(SCC(=O)c2ccc(O)c(O)c2)n1	1	11	nt	3	49*	0	42*
O=C1C=C(c2ccc(-c3ccccc3)cc2)C[C@@H](c2ccc(F)cc2)C1	-7	0	nt	-1	-7	-5	nt
CCOc1ccc(C(=S)N2CCN(C)CC2)cc1	5	-2	-6	1	28*	-2	33*
O=C(Nc1cccc(C(=O)O)c1)/C(=C\c1ccco1)NC(=O)c1ccc(Br)o1	-2	10	nt	5	34*	12	1
O=C(N[C@@H](Cc1cccnc1)C(=O)N1CCC[C@H]1C(=O)NCCc1ccccc1Cl)c1cccs1	0	4	nt	0	0	nt	nt
CCn1c(=O)n(CC(=O)N2CCC(C)CC2)c(=O)c2ccccc21	-5	0	nt	-2	1	nt	nt
O=C1C=CC(=O)N1N(c1ccccc1)c1ccccc1	-6	1	3	1	50*	10	96*
COc1ccc(-n2c(CSc3ccc(Cl)cc3)n[nH]c2=S)cc1	0	5	nt	0	9	nt	nt
SMILES	MBD2 DNA inh	LEDGF integ inh	RBBP9 inh	UHRF1 binding	PRMT1 FP inh	ABHD5 PLIN5 PPI	PRMT1 inh conf
Cc1cc(NC(=O)CSC2=NCCS2)no1	10	3	-7	10	39*	-8	19
COC(=O)c1cccc(Cn2ccc3ccc(-c4ccc5ccn(C(=O)c6ccc(C)cc6)c5c4)cc32)c1	1	2	nt	-2	2	nt	nt
CCN(CC)C(=S)NC(=O)c1cccnc1	2	2	-2	2	1	1	nt
Cc1cc(C(=O)N/N=C/c2ccc(N(C)C)cc2)c2ccccc2n1	-6	1	-11	-1	-3	-4	nt
COc1ccc(-c2nc3ccc(Cl)cn3c2Cc2ccccc2C(F)(F)F)cc1OC	2	8	nt	1	-3	3	nt
S=c1[nH]nc(Nc2cccc3ccccc23)s1	-2	0	-2	-2	55*	-17	42*
Cc1ccc(C=Nn2c(-c3n[nH]c4c3CCC4)n[nH]c2=S)s1	7	-3	nt	3	29*	nt	4
COCC(=O)N(c1ccc(C(C)(C)C)cc1)C(C(=O)NC(C)(C)C)c1cccnc1 (stereo not drawn)	2	1	nt	-1	2	nt	nt
COc1ccc(N2CCN(C(=O)C3CCCN(S(=O)(=O)c4ccc5c(c4)oc(=O)n5C)C3)CC2)cc1 (stereo not drawn)	3	-7	nt	2	0	-1	nt
COC(=O)[C@@]1(Sc2ccc(C)cc2)CC(=O)N[C@@H]1c1ccco1	4	7	nt	4	52*	-3	1
COc1ccc(C=Nn2c(-c3ccc(F)cc3)n[nH]c2=S)cc1OCc1ccccc1	-3	-1	nt	-2	-1	nt	nt
COC(=O)CSc1n[nH]c(=S)s1	-6	3	-13	-2	2	-1	nt
Cn1cc(/C=C2\SC(=O)N(c3ccccc3)C2=O)c2ccccc21	1	-6	-4	1	0	4	nt
CC(=O)c1cccc(-n2c(CCC(=O)O)ccc2-c2cccs2)c1	4	11	-9	-1	68*	20	16
Cc1ccc(NC(=O)/C=C\C(=O)O)c([N+](=O)[O-])c1	-5	1	-3	-7	65*	9	-1
CC(C)(CCC(=S)N1CCOCC1)C1CCCCC1	-3	2	nt	0	37*	2	6
Cn1c(SCC(=O)NCC2CCCO2)nc2scc(-c3ccccc3)c2c1=O (stereo not drawn)	5	0	nt	-2	-2	-7	nt
COc1ccc(N2C(=O)CC(SCC(=O)O)C2=O)cc1 (stereo not drawn)	3	-4	-7	4	25*	3	11
COc1ccc(N=Nc2nc3cc(Br)c(Br)cc3n2C)c(OC)c1	-1	-2	2	-3	69*	3	49*
